Series [1] concerns Leishmania donovani. As to the kind of experiment: Antileishmanial activity against Leishmania donovani MHOM/IN/Dd8 […] carrying firefly luciferase gene infected in mouse J774A1 cells assessed as relative luminescence unit at 10 ug/mL after 72 hrs. The class given is functional. The note with it: for inhibition: J774.A1; for inhibition at 10 µg/mL: MHOM/IN/Dd8, J774.A1, 72 h.

For series [2], the system named is Leishmania donovani. As to the kind of experiment: Antileishmanial activity against Leishmania donovani MHOM/IN/Dd8 amastigote carrying firefly luciferase gene infected in mouse J774A1 cells assessed as relative luminescence unit at 12.5 ug/mL after 72 hrs. Format: functional. The note with it: for inhibition: J774.A1. Summed up:
(§1)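 J774A.1 macrophages (1.5 × 10⁴/well) were seeded in RPMI-1640 with 10% FCS at 37 °C under CO₂. After 24 h they were infected with stationary-phase luciferase-expressing promastigotes (4 × 10³/well). The medium was then replaced with compound at 0.195-12.5 μg/mL for 72 h. Steady Glo luminescence (RLU) was read, and inhibition was calculated against untreated controls. IC50 values are the mean of two independent assays.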

The subject of series [3] is J774.A1. As to the kind of experiment: Cytotoxicity against mouse J774A1 by MTT assay. The class given is cell-based. The procedure, abridged: (§2)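 J774A.1 or KB cells were grown in RPMI with 10% FCS. Exponentially growing cells (1 × 10⁴/well) were exposed to a range of compound concentrations (DMSO stocks diluted in medium) for 72 h at 37 °C. MTT was added for 2 h, formazan was dissolved in DMSO, and absorbance was read at 544 nm. IC50 was the concentration giving 50% viability loss versus medium-only cells, estimated by template.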
A general note: Tetrazolium assays rely on reduction of a dye to a coloured formazan, in cell work by metabolically active cells.

Series [4] has as its system Leishmania donovani. Nature of the series: Antileishmanial activity against Leishmania donovani MHOM/IN/Dd8 amastigote carrying firefly luciferase gene infected in mouse J774A1 cells assessed as relative luminescence unit at 10 ug/mL after 72 hrs. The class given is functional. The note with it: MHOM/IN/Dd8, J774.A1, 72 h.
Series [5] concerns Leishmania donovani. As to the kind of experiment: Antileishmanial activity against Leishmania donovani MHOM/IN/Dd8 amastigote carrying firefly luciferase gene infected in mouse J774A1 cells assessed as relative luminescence unit after 72 hrs. Format: functional, organism-based. The note with it: MHOM/IN/Dd8, J774.A1, 72 h. Summed up: as §1
In a further series the test system is KB. As to the kind of experiment: Cytotoxicity against human KB cells by MTT assay. The class given is cell-based. Summed up:
as §2

The nature of series [6]: Selectivity index, ratio of IC50 for Leishmania donovani MHOM/IN/Dd8 amastigote to IC50 for human KB cells.
For series [7], the system named is Leishmania donovani. Nature of the series: Ratio of drug to pentamidine for antileishmanial activity against Leishmania donovani MHOM/IN/Dd8 in mouse J774A1 cells by intracellular amastigote assay. Format: functional, J774.A1.
Series [8] relates to Leishmania donovani. Nature of the series: Antileishmanial activity against Leishmania donovani MHOM/IN/Dd8 amastigote infected in golden hamster assessed as parasite reduction at 50 mg/kg, ip for 5 consecutive days. Format: functional. More on the design: scale not given: the % may be the effect or the level left. The note with it: route intraperitoneal. The procedure, abridged:
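Golden hamsters (40-45 g) were infected intracardially with 1 × 10⁷ amastigotes. Animals with +1 infection by spleen biopsy were randomized, 5-6 per sample. Intraperitoneal dosing started 2 days after biopsy and ran for 5 consecutive days. Biopsies taken 7 days after the last dose were Giemsa-stained and counted. Percentage inhibition was corrected for initial burden and the rise in untreated controls.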

Series [9] concerns J774.A1. As to the kind of experiment: Cytotoxicity against mouse J774A1 at 12.5 ug/mL by MTT assay. The class given is cell-based.

≈ marks a conversion by molar mass, not a printed value. Calls of active or inactive are those of the source. The calls are words filed in the database; no cut-off is given here. Where only a bound is given, the exact number is not on record here.

With `COc1ccc(C/N=C2\NC(=O)/C(=C/c3c[nH]c4ccccc34)N2)cc1OC`, the inhibition result in the series with Leishmania donovani [1] and in the series with Leishmania donovani [2] was “inactive” each time.
Take `CCCC/N=C1\NC(=O)/C(=C/c2cn(CCCCCOc3ccc(C#N)cc3)c3ccccc23)N1`: the inhibition at 10 µg/mL with Leishmania donovani [1] is 88%. In addition, the inhibition entry in the series with Leishmania donovani [2] was “inactive”.
As for `CN1C(=S)NC(=O)/C1=C\c1cn(CCCCCOc2ccc(C#N)cc2)c2ccccc12`, the inhibition at 10 µg/mL in the series on Leishmania donovani [1] is 46.4%. Also, in the series on J774.A1 [3], half-maximal inhibition (IC50) required 14.8 µg/mL (≈ 33.3 µM).
`N#Cc1ccc(OCCCCCn2cc(/C=C3\NC(=S)NC3=O)c3cc(Br)ccc32)cc1` (mixture of isomers): the inhibition at 10 µg/mL in the series with Leishmania donovani [4] turned out to be 12.6%.
Consider `N#Cc1ccc(OCCCCCCn2cc(/C=C3\NC(=S)NC3=O)c3ccccc32)cc1`, for which the inhibition at 10 µg/mL in the series with Leishmania donovani [1] was found to be 71.3%. For the same compound, the 50% inhibitory concentration (IC50) in the series on J774.A1 [3] is 2.3 µg/mL (≈ 5.17 µM).
The matching figures for `O=C1NC(=S)N/C1=C\c1cn(CCCCCOc2ccccc2)c2ccccc12`: 40.7% and more than 100 µg/mL.
In the case of `N#Cc1ccc(OCCCCCn2cc(C=O)c3ccccc32)cc1`, the inhibition entry in the series with Leishmania donovani [1] and in the series with Leishmania donovani [2] was “inactive” in each case.
Take `CN1C(=S)NC(=O)/C1=C\c1cn(CCCCCOc2ccc(/C(N)=N/O)cc2)c2ccccc12`: the inhibition at 10 µg/mL was 88.2% in the series with Leishmania donovani [1] and 99.3% in the series on Leishmania donovani [4]. For the same compound, the IC50 with Leishmania donovani [5] was determined as 2 µM; with KB it was 108 µM. Further, the “Ratio IC50” value in [6] was determined as 53.4. Moreover, the “fold change (FC)” value in the series with Leishmania donovani [7] worked out at 10.
In the case of `N#Cc1ccc(OCCCCCn2cc(/C=C3\NC(=S)NC3=O)c3ccccc32)cc1`, in the series with Leishmania donovani [1], the inhibition at 10 µg/mL was determined as 95.1%. Besides, the inhibition at 12.5 µg/mL in the series with Leishmania donovani [2] (MHOM/IN/Dd8, J774.A1, 72 h) was determined as 62%. For the same compound, the IC50 in the series with Leishmania donovani [5] was 18.2 µM. Besides, the Activity in the series with Leishmania donovani [8] was 62.1%; in the series on J774.A1 [9], “Non-toxic”.
As for `Nc1cc(OCCCCCn2cc(/C=C3\NC(=S)NC3=O)c3ccccc32)ccn1`, in the series with Leishmania donovani [4], the inhibition at 10 µg/mL was 32.2%.
For `N#Cc1ccc(OCCCCCn2cc(/C=C3\N/C(=N/Cc4ccccc4)NC3=O)c3ccccc32)cc1`, the inhibition at 10 µg/mL with Leishmania donovani [1] stood at 93.9%. For the same compound, in the series on Leishmania donovani [2], the inhibition entry is “inactive”.
On to `O=C1NC(=S)N/C1=C\c1c[nH]c2ccccc12`, for which the inhibition result in the series on Leishmania donovani [1] and with Leishmania donovani [2] was “inactive” each time.
Take `CSC1=N/C(=C\c2cn(CCCCCOc3ccc(C#N)cc3)c3ccccc23)C(=O)N1`: in the series with Leishmania donovani [1], the inhibition at 10 µg/mL amounted to 75.4%. The same compound displayed an IC50 in the series with J774.A1 [3] of more than 100 µg/mL.
With `N#Cc1ccc(OCCCCCn2cc(/C=C3\NC(=O)NC3=O)c3ccccc32)cc1`, the inhibition entry in the series with Leishmania donovani [1] and in the series on Leishmania donovani [2] was “inactive” in each case. This compound displayed an IC50 with J774.A1 [3] of 33 µg/mL (≈ 79.6 µM).
With `N#Cc1ccc(OCCCCn2cc(/C=C3\NC(=S)NC3=O)c3ccccc32)cc1`, the inhibition at 10 µg/mL in the series on Leishmania donovani [1] amounted to 58.8%. The IC50 in the series on J774.A1 [3] was more than 100 µg/mL.
As to `N#Cc1ccc(OCCCCCn2cc(/C=C3\NC(=S)NC3=O)c3cccnc32)cc1`, the IC50 was 6.5 µM with Leishmania donovani [5] and 187 µM in the series with KB. Further, the inhibition at 10 µg/mL with Leishmania donovani [4] came to 97%. The “Ratio IC50” value in [6] was 28.6.
`N=C(N)c1ccc(OCCCCCOc2ccc(C(=N)N)cc2)cc1.O=S(=O)(O)CCO`: the IC50 in the series with Leishmania donovani [5] is 20.4 µM; in the series with KB, 2.7 µM. For the same compound, in series [6], the “Ratio IC50” value was less than 1.
As for `O=C1NC(=S)N/C1=C\c1cn(CCCCCN2CCN(c3ccccc3)CC2)c2ccccc12`, the inhibition at 10 µg/mL with Leishmania donovani [1] is 88.3%. Moreover, the inhibition result with Leishmania donovani [2] was “inactive”. Further, in the series on J774.A1 [3], the IC50 is more than 100 µg/mL.
As to `N#Cc1ccc(OCCCCCn2cc(/C=C3\N/C(=N/c4ccccc4)NC3=O)c3ccccc32)cc1`, the inhibition at 10 µg/mL in the series with Leishmania donovani [1] is 92.8%. In the series on Leishmania donovani [2], the inhibition result is “inactive”.
With `N/C(=N\O)c1ccc(OCCCCCn2cc(/C=C3\NC(=S)NC3=O)c3ccccc32)cc1` (mixture of isomers), the inhibition at 10 µg/mL with Leishmania donovani [4] worked out at 0%.
`COc1ccc(C/N=C2\NC(=O)/C(=C/c3cn(CCCCCOc4ccc(C#N)cc4)c4ccccc34)N2)cc1OC`: the inhibition at 10 µg/mL in the series with Leishmania donovani [1] worked out at 93.7%. Further, in the series with Leishmania donovani [2], the inhibition result was “inactive”.
For the compound `CSC1=N/C(=C\c2cn(CCCCCOc3ccc(C#N)cc3)c3ccccc23)C(=O)N1C`, the inhibition at 10 µg/mL with Leishmania donovani [1] was determined as 63.2%. The compound also yielded an IC50 in the series with J774.A1 [3] of more than 100 µg/mL.
For `O=C1N/C(=N\Cc2ccccc2)N/C1=C\c1c[nH]c2ccccc12`, the inhibition result in the series with Leishmania donovani [1] and with Leishmania donovani [2] was “inactive” in each case.
Consider `NC(=O)c1ccc(OCCCCCn2cc(/C=C3\NC(=S)NC3=O)c3ccccc32)cc1` (mixture of isomers), for which the inhibition at 10 µg/mL in the series on Leishmania donovani [4] is 48.9%.
With `N#Cc1ccc(OCCCCCn2cc(/C=C3\NC(=N)NC3=O)c3ccccc32)cc1`, the inhibition at 10 µg/mL with Leishmania donovani [4] amounted to 0%.

As usually defined, the inhibition is the drop in the measured response relative to a control, in per cent. For orientation: IC50 means the midpoint of a concentration-inhibition curve.
